The target of experiment [1] is T1, Ectonucleotide pyrophosphatase/phosphodiesterase family member 3 (Homo sapiens) (UniProt O14638).
T1 sequence (whole entry): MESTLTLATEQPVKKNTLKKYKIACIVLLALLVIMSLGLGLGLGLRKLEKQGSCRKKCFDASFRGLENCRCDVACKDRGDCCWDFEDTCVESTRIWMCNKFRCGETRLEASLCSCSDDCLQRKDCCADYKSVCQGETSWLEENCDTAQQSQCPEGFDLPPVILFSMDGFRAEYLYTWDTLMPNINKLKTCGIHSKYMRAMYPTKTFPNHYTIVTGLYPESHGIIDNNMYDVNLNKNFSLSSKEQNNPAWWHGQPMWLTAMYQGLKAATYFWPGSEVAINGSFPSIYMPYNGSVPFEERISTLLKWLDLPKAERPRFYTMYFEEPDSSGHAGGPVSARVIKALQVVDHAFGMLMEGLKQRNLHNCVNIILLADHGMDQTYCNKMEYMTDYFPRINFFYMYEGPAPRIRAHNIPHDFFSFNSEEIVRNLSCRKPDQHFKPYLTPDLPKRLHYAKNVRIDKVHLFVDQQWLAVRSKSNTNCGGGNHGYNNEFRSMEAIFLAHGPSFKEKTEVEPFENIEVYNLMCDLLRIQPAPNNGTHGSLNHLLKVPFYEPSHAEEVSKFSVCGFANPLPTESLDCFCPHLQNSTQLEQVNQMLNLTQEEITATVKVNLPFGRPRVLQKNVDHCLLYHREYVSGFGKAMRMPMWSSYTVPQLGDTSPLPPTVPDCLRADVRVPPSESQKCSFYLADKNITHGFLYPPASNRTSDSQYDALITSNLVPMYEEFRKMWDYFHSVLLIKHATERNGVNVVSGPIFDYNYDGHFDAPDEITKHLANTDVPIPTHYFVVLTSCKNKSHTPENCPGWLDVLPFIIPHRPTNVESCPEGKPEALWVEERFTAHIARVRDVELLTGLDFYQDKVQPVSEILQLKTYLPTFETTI
Briefly: Inhibition of NPP3 in human HTB-85 cells assessed as production of p-nitrophenol using pnp-TMP at 100 uM measured after 20 mins by spectrophotometry. In kind it is cell-based. The gist of the method:
(§1)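 Intact osteocarcinoma HTB85 (SaOS-2) cells in 24-well plates, 0.5 mL incubation mixture, analogue and pnp-TMP each at 100 μM. After 20 min an aliquot was read for p-nitrophenol at 410 nm. Substrate alone set as 100%. Mean ± SD of three experiments in triplicate.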

The target in experiment [2] is T2, Ectonucleotide pyrophosphatase/phosphodiesterase family member 1 (Homo sapiens) (UniProt P22413).
T2 sequence (whole entry): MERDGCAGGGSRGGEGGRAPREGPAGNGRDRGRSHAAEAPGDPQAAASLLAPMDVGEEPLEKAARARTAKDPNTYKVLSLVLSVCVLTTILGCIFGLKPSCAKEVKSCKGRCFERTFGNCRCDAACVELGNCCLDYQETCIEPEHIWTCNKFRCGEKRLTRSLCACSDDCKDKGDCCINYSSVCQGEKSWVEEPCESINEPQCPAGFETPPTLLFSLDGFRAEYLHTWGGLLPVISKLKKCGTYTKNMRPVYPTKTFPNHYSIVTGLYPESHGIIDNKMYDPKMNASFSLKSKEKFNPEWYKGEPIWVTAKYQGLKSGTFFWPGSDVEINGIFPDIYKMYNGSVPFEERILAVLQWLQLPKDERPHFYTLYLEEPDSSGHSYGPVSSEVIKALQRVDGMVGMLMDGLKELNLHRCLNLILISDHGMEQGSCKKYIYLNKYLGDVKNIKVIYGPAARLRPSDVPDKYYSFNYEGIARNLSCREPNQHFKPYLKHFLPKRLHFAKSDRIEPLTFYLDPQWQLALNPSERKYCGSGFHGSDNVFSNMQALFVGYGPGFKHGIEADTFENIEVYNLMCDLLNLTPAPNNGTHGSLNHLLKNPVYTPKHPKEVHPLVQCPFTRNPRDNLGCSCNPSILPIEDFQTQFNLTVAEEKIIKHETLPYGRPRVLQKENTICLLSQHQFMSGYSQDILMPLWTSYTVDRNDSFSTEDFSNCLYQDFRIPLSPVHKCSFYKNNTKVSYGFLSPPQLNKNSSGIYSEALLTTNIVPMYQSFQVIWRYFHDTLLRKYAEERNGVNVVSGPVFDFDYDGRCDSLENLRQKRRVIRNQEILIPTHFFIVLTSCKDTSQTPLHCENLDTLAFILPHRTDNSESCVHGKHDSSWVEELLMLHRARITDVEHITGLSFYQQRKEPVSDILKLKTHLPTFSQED
Briefly: Inhibition of NPP1 in human HTB-85 cells assessed as production of p-nitrophenol using pnp-TMP at 100 uM measured after 20 mins by spectrophotometry. In kind it is cell-based. The essentials: as §1

For experiment [3], the target named is T2, Ectonucleotide pyrophosphatase/phosphodiesterase family member 1 (Homo sapiens). Briefly: Inhibition of human NPP1 expressed in COS7 cells assessed as production of p-nitrophenol using pnp-TMP as the substrate preincubated at 100 uM for 3 mins before substrate addition measured after 15 mins […]. In kind it is cell-based. To be noted: COS-7. The gist of the method:
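Crude extracts of COS-7 cells transiently transfected with human NPP1 or NPP3, preincubated 3 min at 37 °C in 1 mM CaCl2, 140 mM NaCl, 5 mM KCl, 50 mM Tris pH 8.5 with analogue at 100 μM. Reaction started with 100 μM pnp-TMP; p-nitrophenol at 410 nm after 15 min. Activity without analogue set as 100%. Mean ± SD of 3−6 experiments in triplicate.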

Experiment [4] addresses T3, Ectonucleoside triphosphate diphosphohydrolase 3 (Homo sapiens) (UniProt O75355).
T3 sequence (whole entry): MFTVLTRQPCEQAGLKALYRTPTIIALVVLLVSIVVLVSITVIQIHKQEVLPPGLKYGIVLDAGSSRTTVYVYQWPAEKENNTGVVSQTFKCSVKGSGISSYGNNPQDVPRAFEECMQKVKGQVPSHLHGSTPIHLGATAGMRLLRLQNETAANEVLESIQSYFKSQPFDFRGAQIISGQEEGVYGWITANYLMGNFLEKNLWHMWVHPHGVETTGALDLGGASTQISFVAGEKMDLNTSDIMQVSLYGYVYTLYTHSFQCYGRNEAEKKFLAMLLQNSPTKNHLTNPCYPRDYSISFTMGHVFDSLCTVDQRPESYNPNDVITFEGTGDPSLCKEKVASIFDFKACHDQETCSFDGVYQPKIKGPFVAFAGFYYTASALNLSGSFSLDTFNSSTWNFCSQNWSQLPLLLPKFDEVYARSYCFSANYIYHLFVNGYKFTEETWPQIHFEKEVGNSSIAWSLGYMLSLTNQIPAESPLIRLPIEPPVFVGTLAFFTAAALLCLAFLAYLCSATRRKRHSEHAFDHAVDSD
Briefly: Inhibition of human NTPDase3 assessed as amount of inorganic phosphate released using ATP as the substrate preincubated at 100 uM for 3 mins before substrate addition after 15 mins by malachite green reagent method. The essentials:
(§2)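 Crude extracts of COS-7 cells transiently transfected with human NTPDase1, -2, -3 or -8, preincubated 3 min at 37 °C in Tris-Ringer medium pH 7.4 with analogue (final 100 μM). Started with 100 μM ATP, stopped after 15 min with malachite green; released Pi read at 630 nm. ATP alone set as 100%. Mean ± SD of 3−6 experiments in triplicate.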

Experiment [5] has as its target T4, Ectonucleoside triphosphate diphosphohydrolase 1 (Homo sapiens) (UniProt P49961).
T4 sequence (whole entry): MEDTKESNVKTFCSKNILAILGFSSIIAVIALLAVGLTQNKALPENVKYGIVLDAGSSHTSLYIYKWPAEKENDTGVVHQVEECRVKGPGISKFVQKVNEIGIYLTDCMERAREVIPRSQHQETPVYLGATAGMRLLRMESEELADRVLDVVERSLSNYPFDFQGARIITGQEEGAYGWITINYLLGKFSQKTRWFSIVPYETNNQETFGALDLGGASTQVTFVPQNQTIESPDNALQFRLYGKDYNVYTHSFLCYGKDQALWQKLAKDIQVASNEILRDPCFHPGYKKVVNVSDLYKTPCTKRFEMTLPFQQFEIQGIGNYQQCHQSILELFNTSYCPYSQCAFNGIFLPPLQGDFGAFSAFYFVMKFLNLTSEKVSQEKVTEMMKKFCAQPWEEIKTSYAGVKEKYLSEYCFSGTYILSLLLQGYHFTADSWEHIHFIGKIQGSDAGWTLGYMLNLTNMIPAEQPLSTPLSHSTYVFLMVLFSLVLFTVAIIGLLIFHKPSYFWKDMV
In words: Inhibition of human NTPDase1 assessed as amount of inorganic phosphate released using ATP as the substrate preincubated at 100 uM for 3 mins before substrate addition after 15 mins by malachite green reagent method. The essentials: as §2

Experiment [6] addresses T2, Ectonucleotide pyrophosphatase/phosphodiesterase family member 1 (Homo sapiens). Briefly: Competitive inhibition of human NPP1 expressed in COS7 cells assessed as production of p-nitrophenol using pnp-TMP as the substrate preincubated at 25 to 100 uM for 3 mins before substrate addition measured after 15 mins by Dixon/Cornish Bowden method. In kind it is cell-based. To be noted: COS-7. The essentials:
(§3)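 Crude protein extract from COS-7 cells transiently transfected with human NPP1 (sonicated, debris cleared at 300g), preincubated 3 min at 37 °C with inhibitor (0, 25, 50, 100 μM) in 1 mM CaCl2, 140 mM NaCl, 5 mM KCl, 50 mM Tris pH 8.5. pnp-TMP (25, 50, 100 μM) added; p-nitrophenol read at 410 nm after 15 min. Ki,app and inhibition type from Dixon and Cornish-Bowden plots, three independent experiments.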

In experiment [7] the target is T5, Ectonucleotide pyrophosphatase/phosphodiesterase family member 1 (Homo sapiens, UniProt P22413).
T5 sequence (P22413 whole entry): T2 sequence (whole entry)
In words: Mixed type inhibition of human NPP1 expressed in COS7 cells assessed as production of p-nitrophenol using pnp-TMP as the substrate preincubated for 3 mins before substrate addition measured after 15 mins by Dixon/Cornish Bowden method. To be noted: read-out: Ki(app). In kind it is cell-based, COS-7. The essentials:
as §3

Experiment [8] concerns the target T6, Ectonucleoside triphosphate diphosphohydrolase 8 (Homo sapiens) (UniProt Q5MY95).
T6 sequence (whole entry): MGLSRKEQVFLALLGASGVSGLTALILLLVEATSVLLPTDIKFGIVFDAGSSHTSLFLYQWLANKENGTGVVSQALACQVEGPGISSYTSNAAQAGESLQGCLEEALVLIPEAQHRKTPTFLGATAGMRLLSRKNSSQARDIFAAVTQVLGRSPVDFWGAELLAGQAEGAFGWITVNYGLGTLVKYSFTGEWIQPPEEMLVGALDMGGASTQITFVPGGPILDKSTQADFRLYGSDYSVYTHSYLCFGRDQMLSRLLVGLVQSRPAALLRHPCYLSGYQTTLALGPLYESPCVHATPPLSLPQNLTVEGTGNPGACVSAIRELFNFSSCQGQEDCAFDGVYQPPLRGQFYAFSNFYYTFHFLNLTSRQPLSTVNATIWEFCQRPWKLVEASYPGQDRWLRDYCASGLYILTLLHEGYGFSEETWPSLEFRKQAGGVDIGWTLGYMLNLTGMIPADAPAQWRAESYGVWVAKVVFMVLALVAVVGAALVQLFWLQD
Briefly: Inhibition of human NTPDase8 assessed as amount of inorganic phosphate released using ATP as the substrate preincubated at 100 uM for 3 mins before substrate addition after 15 mins by malachite green reagent method. The gist of the method:
as §2

The target in experiment [9] is T7, Ectonucleoside triphosphate diphosphohydrolase 2 (Homo sapiens) (UniProt Q9Y5L3).
T7 sequence (whole entry): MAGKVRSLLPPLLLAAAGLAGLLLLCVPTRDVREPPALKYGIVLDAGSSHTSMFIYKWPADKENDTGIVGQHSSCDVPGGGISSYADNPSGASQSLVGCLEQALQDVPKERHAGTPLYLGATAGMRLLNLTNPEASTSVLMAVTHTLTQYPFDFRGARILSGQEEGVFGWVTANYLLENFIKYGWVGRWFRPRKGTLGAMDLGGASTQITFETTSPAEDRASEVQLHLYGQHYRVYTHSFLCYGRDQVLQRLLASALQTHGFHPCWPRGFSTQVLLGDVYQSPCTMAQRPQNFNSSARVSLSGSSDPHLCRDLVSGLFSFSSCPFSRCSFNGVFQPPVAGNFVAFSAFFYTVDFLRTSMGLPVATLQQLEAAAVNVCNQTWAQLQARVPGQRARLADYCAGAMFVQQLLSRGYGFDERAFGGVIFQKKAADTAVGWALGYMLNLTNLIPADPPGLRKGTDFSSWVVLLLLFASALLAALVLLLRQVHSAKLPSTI
Briefly: Inhibition of human NTPDase2 assessed as amount of inorganic phosphate released using ATP as the substrate preincubated at 100 uM for 3 mins before substrate addition after 15 mins by malachite green reagent method. The gist of the method:
as §2

In general, inhibition refers to how much of the control response was suppressed. The term pKi denotes the Ki on a negative log10 scale, so that one unit is a factor of ten.

pKi: −log10 of the molar value. Active and inactive are the calls of the source. No cut-off for these calls is given here.

In the case of `B[P@](=O)(OC[C@H]1O[C@@H](n2cnc3c(N)nc(SC)nc32)[C@H](O)[C@@H]1O)OP(=O)(O)C(Cl)(Cl)P(=O)(O)O`, the inhibition in [1] came out at 41%; in [2], 41%; in experiment [3], 90%.

Turning to `B[P@@](=O)(OC[C@H]1O[C@@H](n2cnc3c(N)nc(SC)nc32)[C@H](O)[C@@H]1O)OP(=O)(O)C(Cl)(Cl)P(=O)(O)O`, the inhibition in experiment [1] is 90%; in experiment [2] it was 90%; in [4], 50%; in [5], 50%; in [3] it was 90%.

For the compound `CSc1nc(N)c2ncn([C@@H]3O[C@H](COP(=O)(O)OP(=O)(O)C(F)(F)P(=O)(O)O)[C@@H](O)[C@H]3O)c2n1`, in experiment [6], the inhibition result was “Active”. Besides, the inhibition in [1] came to 41%; in experiment [2] it was 41%; in experiment [3] it was 90%. The pKi in experiment [7] was 4.43.

With `B[P@@](=O)(OC[C@H]1O[C@@H](n2cnc3c(N)nc(SC)nc32)[C@H](O)[C@@H]1O)OP(=O)(O)CP(=O)(O)O`, the inhibition in experiment [8] is < 18%; in experiment [4] it was < 18%; in experiment [9], < 18%; in experiment [5], < 18%; in [3], 80%.

For the compound `CSc1nc(N)c2ncn([C@@H]3O[C@H](COP(=O)(O)OP(=O)(O)CP(=O)(O)O)[C@@H](O)[C@H]3O)c2n1`, the inhibition in experiment [8] is < 18%; in experiment [4], < 18%; in [9], < 18%; in [5] it was < 18%; in experiment [3], 66%.

As to `B[P@](=O)(OC[C@H]1O[C@@H](n2cnc3c(N)nc(SC)nc32)[C@H](O)[C@@H]1O)OP(=O)(O)C(F)(F)P(=O)(O)O`, the inhibition in experiment [1] stood at 41%; in experiment [2], 41%; in [8] it was 30%; in experiment [4], 50%; in experiment [3] it was 90%.

The values above are taken from ChEMBL document CHEMBL3085721, “Nonhydrolyzable ATP analogues as selective inhibitors of human NPP1: a combined computational/experimental study” (J Med Chem, 2013).
